Like-named read-outs stand apart in the source and are kept apart here.
What was measured:
[1] = format: in vivo, human; details: sitagliptin 100 mg single oral dose, plasma
In short: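 Healthy Korean adults (≥19 years, BMI 18.0–30.0 kg/m2) took a single 100 mg oral tablet with 150 mL water in randomized periods, washout ≥7 days. Heparinized blood was drawn predose and 15 min–48 h postdose, centrifuged 3,000 rpm, 10 min, 4°C, and plasma stored at −70°C. Assay was LC-MS/MS, positive-ion ESI. Noncompartmental: Cmax observed, AUCinf by linear-up log-down trapezoidal rule. ABCB1 genotyped by TaqMan allelic discrimination.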

[2] = cited from earlier work
[3] = cited from earlier work; remark: listed apart in the source

With `N[C@@H](CC(=O)N1CCn2c(nnc2C(F)(F)F)C1)Cc1cc(F)c(F)cc1F` [Sitagliptin] the “Sitagliptin AUCinf” value ([1]; ABCB1 C1236T CC+CT (n=72)) was 3,504.78 ± 655.77 ng*h/mL, the “Sitagliptin Cmax” value ([1]; ABCB1 C1236T CT+TT (n=81)) was 456.01 ± 123.74 ng/mL and the “Sitagliptin AUCinf” value ([1]; ABCB1 C3435T CC (n=49)) was 3,530.20 ± 669.78 ng*h/mL. For the same molecule, the “Sitagliptin AUCinf” value ([1]; ABCB1 C3435T CC+CT (n=91)) was 3,484.02 ± 630.25 ng*h/mL, the “Sitagliptin Cmax” value ([1]; ABCB1 C3435T CT (n=42)) was 454.26 ± 136.79 ng/mL and the “Sitagliptin Cmax” value ([1]; ABCB1 C3435T CT+TT (n=51)) was 457.53 ± 130.73 ng/mL. The “Sitagliptin AUCinf” value ([1]; ABCB1 C3435T TT (n=9)) was 3,528.50 ± 564.05 ng*h/mL, the “Sitagliptin AUCinf” value ([1]; ABCB1 G2677T/A AA (n=2)) was 3,481.41 ng*h/mL and the “Sitagliptin AUCinf” value ([1]; ABCB1 G2677T/A AT+GA (n=37)) was 3,501.79 ± 714.08 ng*h/mL. The “Sitagliptin Cmax” value ([1]; ABCB1 G2677T/A AT+GA (n=37)) was 457.90 ± 98.21 ng/mL, the “Sitagliptin AUCinf” value ([1]; ABCB1 G2677T/A AT+GT (n=44)) was 3,475.54 ± 576.82 ng*h/mL and the “Sitagliptin Cmax” value ([1]; ABCB1 G2677T/A AT+GT (n=44)) was 457.31 ± 142.79 ng/mL. The “Sitagliptin AUCinf” value ([1]; ABCB1 G2677T/A GA (n=20)) was 3,679.91 ± 852.18 ng*h/mL, the “Sitagliptin AUCinf” value ([1]; ABCB1 G2677T/A GA+GT (n=47)) was 3,628.80 ± 723.63 ng*h/mL and the “Sitagliptin AUCinf” value ([1]; ABCB1 G2677T/A TT (n=9)) was 3,477.17 ± 596.14 ng*h/mL. The “drug eliminated as unchanged compound in the urine” value [2] was “over 80%”.

For `C[C@H]1O[C@@H](O[C@H]2[C@@H](O)C[C@H](O[C@H]3[C@@H](O)C[C@H](O[C@H]4CC[C@@]5(C)[C@H](CC[C@@H]6[C@@H]5C[C@@H](O)[C@]5(C)[C@@H](C7=CC(=O)OC7)CC[C@]65O)C4)O[C@@H]3C)O[C@@H]2C)C[C@H](O)[C@@H]1O` [digoxin], the “digoxin concentrations higher in 3435TT homozygous subjects than in CC and CT subjects” value ([3]; 34 Caucasian subjects) is listed as 20%, the “lower AUC for digoxin in 3435 TT genotype than in CC and CT genotypes” value ([3]; Japanese study, 114 subjects) is listed as 20% and the “relationship between C3435T SNP and digoxin concentrations” value ([3]; single digoxin dose) is listed as “no relationship”.
